This note sets out measurements from PubChem BioAssay AID449763 (Sanford-Burnham Center for Chemical Genomics, 2010).

Out of some 330,000 compounds screened, about 1,100 (0.33%) were called active. The sample holds actives, similar compounds and a random draw of the others, so the mix is not that of the screen. Unmarked numbers belong to inactive results.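 The calls were made as follows: active = at 10 µM dose, activation of 40% or more, normalized to positive control; inactive = the rest.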

The nature of the assay: activators of apoptotic CHOP UPR arm, primary screen, cell-based, CHO-CHOP luciferase reporter, luminescence, uHTS (AID 449763).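 Also: 100% = tunicamycin at 10 µg/mL and 0% = DMSO alone.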 Conditions: at 10 µM, active compounds read high, percent of tunicamycin response over DMSO baseline. The method in brief:
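System: CHO CHOP reporter cells. Amount: 500 cells per well. Buffer or medium: F12 medium, 10% FBS. Compound dosing: one dose, 10 µM in 0.5% DMSO. Incubation: 6 h compound exposure at 37 °C after overnight seeding. Technique: Steady-Glo luciferase luminescence. Benchmarks: tunicamycin and DMSO controls.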
(A reporter such as luciferase makes a cellular process visible.)
With `COc1ccc(NC(=O)C2=C(C)NC(=O)NC2c2ccccc2[N+](=O)[O-])cc1` (centres undefined), the activation was -2.61%.

As for `Brc1ccc2c(c1)[C@H]1OCC[C@H]1[C@@H](c1cccs1)N2`, the activation is -1.2%.

As for `CCCC(=O)Nc1ccc(C(=O)N/N=C/c2ccc[nH]2)cc1`, the activation is -0.0357%.

As for `COc1ccc(CCNC(=O)CCc2ccccc2O)cc1OC`, the activation was -0.118%.

Take `Oc1cc2c(cc1O)CN(C(=S)NCCc1ccc(Cl)cc1)CCC2`: the activation was 58.3% (active).

Regarding `CC1=CC(C)(C)Nc2ccc(OC(=O)CN3C(=O)C4CCCCC4C3=O)cc21` (centres undefined), the activation was 67.7% (active).

As to `Cc1nn(CC#N)c(=O)n1N(C)c1ncc(C(F)(F)F)cc1Cl`, the activation is -1.47%.

In the case of `O=C(Nc1ccc(OC(F)(F)F)cc1)c1ccc2c(c1)no[n+]2[O-]`, the activation is 61% (active).

Consider `CN(CC(=O)NC1CCN(Cc2ccccc2)CC1)S(=O)(=O)c1ccc(Cl)s1`, for which the activation was -1.76%.

On to `CCOc1ccc(N2C(=O)CC(N(CCc3ccc(OC)c(OC)c3)C(=S)Nc3ccccc3)C2=O)cc1` (centres undefined), for which the activation is 1.65%.

Regarding `Cc1cccc(C)c1NC(=O)C(c1ccccc1)N1CC(=O)Nc2ccccc21` (centres undefined), the activation was -0.493%.

As to `CCCc1nn(C)c2c(=O)[nH]c(-c3cc(S(N)(=O)=O)ccc3OCC)nc12`, the activation is 0.336%.

On to `CC(C)[C@H](NC(=O)N1c2ccccc2NC(=O)[C@@H]1C(C)C)C(=O)N[C@H](C(=O)O)c1ccccc1`, for which the activation was -2.11%.

As for `O=C(N/N=C/c1ccc(Cl)cc1)c1nc2ccc([N+](=O)[O-])cc2c(=O)[nH]1`, the activation was 0.124%.

`CCC(=O)Nc1sc(C(=O)Nc2ccccc2)c(C)c1C(=O)OC`: the activation is -0.316%.

For `COc1ccc(OC)c(-c2csc(NC(=O)COC(=O)C3CC3)n2)c1`, the activation was 1.31%.

Regarding `C[C@@H]1C[C@@H]2O[C@H]2/C=C\C=C\C(=O)Cc2c(Cl)c(O)cc(O)c2C(=O)O1`, the activation is 145% (active).

On to `Nc1nc(O)c(CC(=O)O)s1`, for which the activation is -0.635%.

With `COc1cc(N=Cc2c(O)c3ccccc3oc2=O)c(OC)cc1Cl`, the activation was 3.5%.

Turning to `Cn1c(-c2ccc(C(F)(F)F)cc2)cc2onc(-c3ccccc3)c2c1=O`, the activation was 5.2%.

For `CCCCCC(=O)Nc1ccc(C(=O)N/N=C/c2ccc([N+](=O)[O-])cc2)cc1`, the activation is 90.2% (active).

On to `COc1cc(/C=C2/C(=O)ON=C2C)ccc1OCc1cccc(F)c1`, for which the activation is 30.3%.

With `O=S(=O)(NCC1CCCO1)c1cnc(Cl)c(Cl)c1` (centres undefined), the activation was 4.71%.

In the case of `C(=N/Nc1cc(N2CCOCC2)nc(N2CCOCC2)n1)/c1ccccc1`, the activation was 4.25%.

Turning to `COc1cccc(CNC(=O)c2cccnc2Sc2ccc(Cl)cc2)c1`, the activation is 0.384%.

As to `CCCCn1nc(C(=O)N2CCc3ccccc32)c2ccccc2c1=O`, the activation was -1.34%.

`CCOc1ccc2nc(Cl)c(C3CC(c4ccccc4)=NN3C(=O)c3cccs3)cc2c1` (centres undefined): the activation is 85.3% (active).

On to `C=CCOc1ccc(/C=C2/C(=O)ON=C2C)cc1OCC`, for which the activation was 0.964%.

Regarding `CCc1ccc(CNC(=O)C2CCCN(c3nc4ccccc4o3)C2)cc1` (centres undefined), the activation was -2.13%.

Take `CCc1nn(-c2cc(Oc3cccc4ccccc34)nc(-c3ccccc3)n2)c(N)c1C#N`: the activation was 56.7% (active).

`Cn1cc(CN2CCCC(CO)C2)c(-c2ccc(Oc3ccccc3)cc2)n1` (centres undefined): the activation was -1.18%.

As for `COc1ccccc1N1CCN(CC(=O)NCCc2ccc(S(N)(=O)=O)cc2)CC1`, the activation was -1.28%.

Regarding `O=S(=O)(c1ccc(SCc2ccc(Br)cc2)nc1)N1CCOCC1`, the activation was 0.334%.

For the compound `NS(=O)(=O)c1ccc(CCNS(=O)(=O)c2cccc3cccnc23)cc1`, the activation was 0.112%.

Regarding `Cc1cccc(OCc2nnc(SCc3nc4cc(C(F)(F)F)ccc4c(=O)[nH]3)o2)c1`, the activation is 1.49%.

As to `COc1ccc(CCNC(=S)N2CCN(S(=O)(=O)c3ccc(Cl)cc3)CC2)cc1`, the activation is 1.93%.

`CN(C)CCCn1c(SCc2ccc(Cl)cc2)nnc1-c1ccncc1`: the activation was 139% (active).

Take `CCCCCC(=O)NC(=S)NNC(=O)c1ccc([N+](=O)[O-])cc1`: the activation is -1.39%.

Turning to `O=C(/C=C/c1ccc([N+](=O)[O-])o1)NNC(=O)c1ccc(F)cc1`, the activation was 129% (active).

Take `COc1ccccc1N=Cc1c(O)c2ccccc2oc1=O`: the activation is 130% (active).

As for `Oc1ccc(/C=N/Nc2ccc(C(F)(F)F)cn2)cc1O`, the activation was 67.4% (active).

Consider `N#Cc1ccc(Oc2cc(C(F)(F)F)nc(-c3ccccn3)n2)cc1`, for which the activation was -0.253%.

For `O=[N+]([O-])c1ccc(C=Nc2ccc(Cl)cc2Cl)s1`, the activation was 112% (active).

Consider `CCN(C(=O)CSc1nc(N)cc(=O)[nH]1)C1CCS(=O)(=O)C1` (centres undefined), for which the activation is 1.25%.

Consider `Cc1cccc(C)c1NC(=O)CN(C)C(=O)CCC(=O)c1ccccc1`, for which the activation was 0.683%.

Regarding `COc1ccccc1/C=N\Nc1cc(C)nc(-n2nc(C)cc2C)n1`, the activation was 80.6% (active).

In the case of `O=C(O)c1cccc(NC(=O)c2cc(-c3cccc(Cl)c3)nc3ccccc23)c1`, the activation was 2.21%.

Take `O=C(NCc1ccc(Cl)cc1)c1cc(=O)nc2sc(-c3ccccc3)nn12`: the activation is -2.04%.

On to `CCOc1ccc(C(C)C)cc1S(=O)(=O)n1nc(C)cc1C`, for which the activation was -3.09%.

For `COC(=O)c1ccc(C(=O)OC)c(NC(=S)N2CCN(c3cc(Cl)ccc3C)CC2)c1`, the activation is 1.94%.

Consider `COc1ccccc1C(=O)NCc1nnc(SC(C)C(=O)Nc2nccs2)n1C` (centres undefined), for which the activation is -1.66%.

`C=CCN1CN(S(=O)(=O)c2ccc(OC)cc2)c2nc3ccccc3nc21`: the activation was 0.29%.

Turning to `O=C(O)c1ccc(N/N=C/c2ccc3ncccc3c2)cc1`, the activation was -10.5%.

On to `CCOC(=O)CN(C(=O)CN1CCOCC1)c1ccc(Br)cc1`, for which the activation is -1.27%.

For `COC(=O)C(=Nc1ccccc1)/C(C(=O)C(=O)N(C)c1ccccc1)=C(\O)c1ccc(Cl)cc1`, the activation was 0.244%.

For `O=S(=O)(c1ccccc1)N(Cc1cccc(F)c1)c1ccccc1`, the activation is -1.78%.

For `O=C(CSc1nc(=O)n2ccccc2n1)Nc1ccc2c(c1)OCCO2`, the activation is 0.903%.

`CN(C)c1ccc(/C=N/Nc2cc(N3CCOCC3)nc(N3CCOCC3)n2)cc1`: the activation is -1.02%.

Regarding `COc1ccc(NC(=O)c2nc(-n3nc(C)cc3C)ccc2Cl)cc1Cl`, the activation is -0.184%.

For `O=C(NCCCCO)C(F)(F)C(F)(F)C(F)(F)C(=O)NCCCCO`, the activation was 2.68%.

On to `O=C(NNc1cc(Cl)ccc1Cl)c1cccnc1Cl`, for which the activation was 0.393%.

Consider `CC1CN(C(=O)c2ccc([N+](=O)[O-])s2)CC(C)O1` (centres undefined), for which the activation is 1.2%.

Turning to `CCN(c1ccc(NC(=O)COC(=O)CCc2nc3ccccc3n2-c2ccccc2)cc1)C(C)C`, the activation is -1.22%.

On to `COc1cc(C(=O)N/C(=C\c2cn(C)c3ccccc23)C(=O)N2CCOCC2)cc(OC)c1OC`, for which the activation is -0.204%.

In the case of `Cc1ccc(S(=O)(=O)c2nnn3c2nc(N2CCN(c4ccccn4)CC2)c2ccccc23)cc1`, the activation was 1.19%.

In the case of `Cc1cccc(CS(=O)(=O)c2ncc(Cl)c(C(=O)Nc3ccc(F)cc3)n2)c1`, the activation was 278% (active).

Turning to `CCOC(=O)c1c(NC(=O)CCl)sc(C(=O)N(CC)CC)c1C`, the activation is 48.1% (active).

As for `O=C(Nc1ccc(S(=O)(=O)N2CCOCC2)cc1)c1ccc2ncsc2c1`, the activation was 2.81%.

Regarding `O=C(CN1C(=O)c2cccnc2Oc2ccc(Cl)cc21)Nc1ccc(F)cc1`, the activation was 1.1%.

With `COc1ccc(C(C[N+](=O)[O-])n2nc(C)cc2C)cc1` (centres undefined), the activation was 59.5% (active).

`CCc1ccccc1NC(=O)[C@@H]1CCC(=O)N1C1OC(=O)c2c1ccc(OC)c2OC` (some centres undefined): the activation was -1.13%.

Regarding `CC(=O)Nc1ccc(S(=O)(=O)N2CCC(NC(=O)c3ccccc3)CC2)cc1`, the activation was 1.32%.

`CN(C)Cc1c(C#N)c2ccccc2n1C`: the activation is -0.172%.

Take `CCc1noc(C)c1C(=O)N1CCCSC1=Nc1ccccc1OC`: the activation was 2.57%.

Take `COc1ccc(C2=NN(C(=O)c3ccccc3C(=O)O)C(c3ccccc3O)C2)cc1` (centres undefined): the activation is 4.22%.

Regarding `COc1ccc(N2CC(NS(=O)(=O)c3ccc4ccccc4c3)CC2=O)cc1` (centres undefined), the activation is -0.659%.

As to `Cc1cccc(C(=O)N2CCCC(Nc3ccc(C(C)C)cc3)C2)n1` (centres undefined), the activation was 0.069%.

Take `COCCNc1nc(-n2nc(C)cc2C)nc2sc3c(c12)CCCC3`: the activation was 45.9% (active).

Consider `Cc1cc(C)n(-c2ccc(NC(=O)C3CCCCN3C(=O)c3cccs3)cc2)n1` (centres undefined), for which the activation was -0.0869%.

Regarding `Cc1ccc(Nc2nc(N)nc(CN3CCN(Cc4ccccc4)CC3)n2)cc1Cl`, the activation is 0.453%.

Consider `Cc1ccc(Nc2nc(N)nc(CSc3nnc(C)s3)n2)cc1`, for which the activation is 4.12%.

Turning to `O=C(NCC12CC3CC(C1)CC(CNC(=O)N1CCCC1)(C3)C2)N1CCCC1`, the activation was -2.08%.

As to `COc1ccccc1P(=O)(c1ccccc1)c1ccccc1NC(C)=O` (centres undefined), the activation was -0.343%.

As to `Cc1ccc(NC(=O)CCOc2ccccc2)cc1S(=O)(=O)Nc1ccccc1Cl`, the activation was 2.43%.
